Source: ChEMBL document CHEMBL4834395, “Azole-Based Indoleamine 2,3-Dioxygenase 1 (IDO1) Inhibitors” (J Med Chem, 2021)
The source made the active and inactive calls. The calls are words filed in the database; no cut-off is given here.

What was measured:
[1] = biological target: T1, Indoleamine 2,3-dioxygenase 1 (Homo sapiens, UniProt P14902); test: Inhibition of recombinant human IDO1 expressed in Escherichia coli Rosetta (DE3) cells assessed as reduction in kynurenine production using L-tryptophan as substrate incubated for 20 mins by HPLC analysis
Target sequence in this assay (P14902 whole entry): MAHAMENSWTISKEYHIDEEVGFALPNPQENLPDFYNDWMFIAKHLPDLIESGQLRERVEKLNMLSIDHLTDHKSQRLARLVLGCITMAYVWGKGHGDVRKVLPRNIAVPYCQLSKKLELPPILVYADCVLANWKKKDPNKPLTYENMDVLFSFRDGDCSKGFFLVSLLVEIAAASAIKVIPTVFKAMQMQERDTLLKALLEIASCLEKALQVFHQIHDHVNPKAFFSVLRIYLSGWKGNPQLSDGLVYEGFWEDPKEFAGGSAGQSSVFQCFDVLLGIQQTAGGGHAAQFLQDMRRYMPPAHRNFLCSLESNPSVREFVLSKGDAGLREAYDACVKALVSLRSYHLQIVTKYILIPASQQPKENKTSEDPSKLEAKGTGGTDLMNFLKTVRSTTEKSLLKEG

HEK-293T = test: Cytotoxicity against human HEK293T cells assessed as reduction in cell viability at 200 uM after 7 hrs by DAPI staining based assay
In short: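 HEK 293T cells transiently transfected with hIDO1 (plus GFP plasmid), treated at 200 μM test compound with 2% final DMSO for 7 h at 37 °C; DMSO as negative control. Cells then washed in PBS, resuspended in PBS with 1 μg/mL DAPI and analysed immediately by flow cytometry to detect apoptotic cells.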

[2] = biological target: T1, Indoleamine 2,3-dioxygenase 1; test: Inhibition of human IDO1 expressed in HEK293T cells assessed as reduction in kynurenine production using L-tryptophan as substrate incubated for 7 hrs by HPLC analysis; type: cell-based
Target sequence in this assay (P14902 whole entry): as above

[3] = biological target: T1, Indoleamine 2,3-dioxygenase 1; test: Inhibition of recombinant human IDO1 expressed in Escherichia coli Rosetta (DE3) cells assessed as reduction in kynurenine production using L-tryptophan as substrate at pH 7.4 incubated for 20 mins by HPLC analysis
Target sequence in this assay (P14902 whole entry): as above

[4] = biological target: T1, Indoleamine 2,3-dioxygenase 1; test: Inhibition of human IDO1 expressed in HEK293T cells assessed as reduction in kynurenine production at 200 uM using L-tryptophan as substrate incubated for 7 hrs by HPLC analysis; type: cell-based
In short: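 HEK 293T cells transiently transfected with full-length hIDO1 in pcDNA6/myc-His (with GFP plasmid to check efficiency); 16–18 h later replated in phenol-red-free DMEM with 10% FBS, 1 mM pyruvate, and added 500 μM L-trp. Compound at 200 μM, 2% final DMSO, 7 h at 37 °C; stopped with TCA (4% final). Kynurenine read by p-DMAB absorbance at 480 nm or by HPLC.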
Target sequence in this assay (P14902 whole entry, looked up): as the sequence (P14902 whole entry) above

Row | SMILES | IC50 [1] [µM] | IC50 [2] [µM] | IC50 [3] [µM] | inhibition [4] | Activity (HEK-293T)
1 | Oc1ccc(Cl)cc1-c1nnn[nH]1 | 16 | – | – | – | Non-Toxic
2 | c1ccc(-n2ccnc2)cc1 | – | – | – | – | Non-Toxic
3 | Nc1ccc(Cl)cc1-c1nnc[nH]1 | 0.035 | 0.034 | – | – | Non-Toxic
4 | Clc1cccc(-n2ccnc2)c1 | 41 | – | – | – | Non-Toxic
5 | Oc1ccc(Cl)cc1-c1cnc[nH]1 | – | – | – | – | Non-Toxic
6 | c1ccc(-c2cnn[nH]2)cc1 | – | – | – | – | Non-Toxic
7 | Cn1cncc1-c1cc(Cl)ccc1N | 1200 | – | – | – | Non-Toxic
8 | Clc1cccc(-c2c[nH]nn2)c1 | 0.35 | – | – | – | Non-Toxic
9 | Oc1ccccc1-c1c[nH]cn1 | – | – | – | – | Non-Toxic
10 | c1ccc(-c2nnn[nH]2)cc1 | – | – | – | – | Non-Toxic
11 | Nc1ccc(Cl)cc1-c1nnn[nH]1 | 0.22 | – | – | – | Non-Toxic
12 | Clc1cccc(-c2cnc[nH]2)c1 | 2.6 | – | – | – | Non-Toxic
13 | Oc1ccc(Cl)cc1-n1ccnc1 | 2.1 | – | – | inactive | Non-Toxic
14 | Oc1ccccc1-c1nnn[nH]1 | 700 | – | – | – | Non-Toxic
15 | Nc1ccccc1-c1cnc[nH]1 | 18 | – | – | – | Non-Toxic
16 | c1ccc(-c2c[nH]cn2)cc1 | – | – | – | – | Non-Toxic
17 | Clc1cccc(-c2nnc[nH]2)c1 | 31 | – | – | – | Non-Toxic
18 | Cn1cncc1-c1ccccc1 | – | – | – | – | Non-Toxic
19 | Nc1ccc(Cl)cc1-c1cnn[nH]1 | 1.5 | – | – | – | 30%
20 | Nc1ccc(Cl)cc1-c1cnc[nH]1 | 12.1 | – | – | – | Non-Toxic
21 | Cn1cncc1-c1ccccc1O | 38 | – | – | – | Non-Toxic
22 | Oc1ccc(Cl)cc1-c1c[nH]nn1 | – | – | – | – | Non-Toxic
23 | Oc1ccccc1-c1c[nH]nn1 | 2.3 | – | – | – | Non-Toxic

Now from value to molecule, other results behind:

Row | IC50 [1] [µM] | IC50 [2] [µM] | IC50 [3] [µM] | inhibition [4] | SMILES | Activity (HEK-293T)
24 | 33 | – | – | – | Nc1ccccc1-c1c[nH]nn1 | 30%
25 | 31 | – | – | – | Oc1ccccc1-c1nnc[nH]1 | Non-Toxic
26 | 0.6 | – | – | – | Oc1ccc(Cl)cc1-c1nnc[nH]1 | Non-Toxic
27 | – | – | 580 | – | c1ccc(-c2nc[nH]n2)cc1 | Non-Toxic
28 | 100 | – | – | – | Clc1cccc(-c2nnn[nH]2)c1 | Non-Toxic
29 | 1700 | – | – | – | Cn1cncc1-c1ccccc1N | Non-Toxic
30 | 16 | – | – | – | Oc1ccccc1-n1ccnc1 | Non-Toxic
31 | 17 | – | – | – | Cn1cncc1-c1cc(Cl)ccc1O | Non-Toxic
32 | 1300 | – | – | – | Nc1ccccc1-n1ccnc1 | Non-Toxic
33 | 5.8 | – | – | – | Nc1ccccc1-c1nnn[nH]1 | Non-Toxic
34 | 88 | – | – | – | Nc1ccc(Cl)cc1-n1ccnc1 | Non-Toxic
35 | 2 | – | – | – | Nc1ccccc1-c1nnc[nH]1 | Non-Toxic
36 | 0.02 | – | – | – | Nc1ccc(Br)cc1-c1nc[nH]n1 | –
37 | 12.9 | – | – | – | Cn1cncc1-c1cccc(Cl)c1 | Non-Toxic
